In brackets after ≈: the same amount, converted by molar mass. Activity calls are given as the source filed them. The rule behind the calls is not given here.
What was measured:
Lo1 = assay: (§1) Cytotoxicity against human […] cells; type: functional
KB-V [1] = assay: (§2) Cytotoxicity against human multidrug resistant KB-V cells; type: functional
KB-V [2] = assay: (§3) Cytotoxicity against human multidrug resistant KB-V cells in presence of vinblastine; type: functional
Col2 = assay: Cytotoxicity against human Col2 cells; type: functional; settings: for EC50: read-out: ED50 (the source's name)
LNCaP = assay: Cytotoxicity against human LNCaP cells; type: functional; settings: for EC50: read-out: ED50 (the source's name)
SK-N-SH = assay: Cytotoxicity against human SK-N-SH cells; type: functional; settings: for EC50: read-out: ED50 (the source's name)
M109 (Mus musculus) = assay: Cytotoxicity against mouse M109 cells; settings: for EC50: read-out: ED50 (the source's name)
BC1 = assay: (§4) Cytotoxicity against human BC1 cells; type: functional
SW626 = assay: Cytotoxicity against human SW626 cells; type: functional; settings: for EC50: read-out: ED50 (the source's name)
KB = assay: Cytotoxicity against human KB cells; type: functional; settings: for EC50: read-out: ED50 (the source's name)
[3] = as §1; type: functional; settings: read-out: ED50 (the source's name)
[4] = as §2; type: functional; settings: KBV, read-out: ED50 (the source's name)
[5] = as §3; type: functional; settings: KBV, read-out: ED50 (the source's name)
[6] = as §4; type: functional; settings: read-out: ED50 (the source's name)
P388 = assay: Antitumor activity against mouse P388 leukemia system at 72 mg/kg, ip relative to control; type: functional; settings: route intraperitoneal
Method in brief: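 Six female CDF1 mice per group received 10^6 P-388 cells i.p. in 0.5 mL RPMI medium. Starting one day later, test compound was given i.p. daily for 5 days, with doses of 8, 24 and 72 mg/kg/injection. Read-out was survival, reported as % T/C (median survival of treated over control ×100). T/C ≥125% was taken as significant.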

Row | SMILES | Activity (Lo1) | Activity (KB-V [1]) | Activity (KB-V [2]) | Activity (Col2) | Activity (LNCaP) | Activity (SK-N-SH) | Activity (M109 (Mus musculus)) | Activity (BC1) | Activity (SW626) | Activity (KB) | EC50 [3] | EC50 [4] | EC50 [5] | EC50 (Col2) | EC50 (LNCaP) | EC50 (SK-N-SH) | EC50 (M109 (Mus musculus)) | EC50 [6] | EC50 (SW626) | EC50 (KB) | also measured
1 | CC(C)=CC[C@H]1C(=O)c2ccccc2[C@@H](O)[C@@H]1O | inactive | inactive | inactive | inactive | inactive | inactive | inactive | inactive | inactive | inactive |  |  |  |  |  |  |  |  |  |  | 
2 | CC(C)=CC[C@@H]1C[C@H](O)c2ccccc2C1=O | inactive | inactive | inactive | inactive | inactive | inactive | inactive | inactive | inactive | inactive |  |  |  |  |  |  |  |  |  |  | 
3 | CC(C)(O)[C@H]1C[C@H]2C(=O)c3ccccc3[C@@H](O)[C@@H]2O1 (relative stereo) | inactive | inactive | inactive | inactive | inactive | inactive | inactive | inactive | inactive | inactive |  |  |  |  |  |  |  |  |  |  | 
4 | CC(=O)c1cc2c(o1)C(=O)c1ccccc1C2=O [NAPABUCASIN] |  |  |  |  |  |  |  |  |  |  | 0.3 µg/mL (≈ 1.25 µM) | 0.9 µg/mL (≈ 3.75 µM) | 0.9 µg/mL | 0.4 µg/mL (≈ 1.67 µM) | 0.2 µg/mL (≈ 0.833 µM) | 0.8 µg/mL (≈ 3.33 µM) | 0.9 µg/mL (≈ 3.75 µM) | 0.4 µg/mL (≈ 1.67 µM) | 0.2 µg/mL (≈ 0.833 µM) | 0.2 µg/mL (≈ 0.833 µM) | 
5 | C=C(C)C1CC2=C(O1)C(=O)c1ccccc1C2=O (stereo not drawn) [DEHYDROISO-ALPHA-LAPACHONE] |  |  |  |  |  |  |  |  |  |  | 0.2 µg/mL (≈ 0.832 µM) | 0.5 µg/mL (≈ 2.08 µM) | 0.3 µg/mL | 0.2 µg/mL (≈ 0.832 µM) | 0.2 µg/mL (≈ 0.832 µM) | 0.2 µg/mL (≈ 0.832 µM) | 0.4 µg/mL (≈ 1.66 µM) | 1 µg/mL (≈ 4.16 µM) | 0.3 µg/mL (≈ 1.25 µM) | 0.2 µg/mL (≈ 0.832 µM) | 
6 | CC(C)=CC[C@@H]1C(=O)c2ccccc2[C@@H](O)[C@@H]1O | inactive | inactive | inactive | inactive | inactive | inactive | inactive | inactive | inactive | inactive |  |  |  |  |  |  |  |  |  |  | 
7 | CC1(C)CCC2=C(O1)C(=O)c1ccccc1C2=O [ALPHA-LAPACHONE] |  |  |  |  |  |  |  |  |  |  | 5.3 µg/mL (≈ 21.9 µM) | 12.9 µg/mL (≈ 53.2 µM) | 8.3 µg/mL | 9.9 µg/mL (≈ 40.9 µM) | 7.1 µg/mL (≈ 29.3 µM) | 5.1 µg/mL (≈ 21.1 µM) | 9 µg/mL (≈ 37.1 µM) | 6.7 µg/mL (≈ 27.7 µM) | 3 µg/mL (≈ 12.4 µM) | 13 µg/mL (≈ 53.7 µM) | 
8 | CC(O)c1cc2c(o1)C(=O)c1ccccc1C2=O (stereo unspecified) |  |  |  |  |  |  |  |  |  |  | 0.2 µg/mL (≈ 0.826 µM) | 2 µg/mL (≈ 8.26 µM) | 1.2 µg/mL | 1.8 µg/mL (≈ 7.43 µM) | 3.5 µg/mL (≈ 14.4 µM) | 4 µg/mL (≈ 16.5 µM) | 1.8 µg/mL (≈ 7.43 µM) | 3.2 µg/mL (≈ 13.2 µM) | 0.3 µg/mL (≈ 1.24 µM) | 0.5 µg/mL (≈ 2.06 µM) | T/C (P388): 110%
9 | CC(C)=CC[C@H]1C[C@H](O)c2ccccc2C1=O | inactive | inactive | inactive | inactive | inactive | inactive | inactive | inactive | inactive | inactive |  |  |  |  |  |  |  |  |  |  | 

Source: ChEMBL document CHEMBL1154565, “Cytotoxic constituents of the roots of Ekmanianthe longiflora” (2000)
